Data on five molecules can be found in ChEMBL document CHEMBL5705888, “Substrate specificity and inhibitors of LRRK2, a protein kinase mutated in Parkinson's disease” (Biochem J, 2009).

Each structure is given as a SMILES string. The source made the active and inactive calls. The rule behind the calls is not given here.

Test [1] has as its target T1, Leucine-rich repeat serine/threonine-protein kinase 2 (Homo sapiens, UniProt Q5S007). The experiment in a line: Inhibition of LRRK2 in human Flp-In-T-REx-293 cells assessed as inhibition of ERM phosphorylation at 10 uM incubated for 1 hr in presence of LRRKtide by immunoblot analysis. It is filed as cell-based. An outline of the steps:
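Flp-in T-REx cells carrying GFP-tagged G14V-Rho were left uninduced or induced with 1 μg/ml doxycycline. At 7 h, compound at 10 μM was added for 1 h. Cells were lysed in SDS lysis buffer, run on 4–12% gels and immunoblotted with pan-phospho-ERM antibody (1 μg/ml in milk/TBST containing 10 μg/ml LRRKtide).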
In general terms: Immunoblotting shows a protein as a band on a membrane.

For test [2], the target named is Insulin-like growth factor 1 receptor (Homo sapiens) (UniProt P08069). The experiment in a line: Inhibition of IGF-1R (unknown origin) at 1 uM incubated for 30 mins in presence of [gamma-33P]ATP by multidrop micro reagent based assay relative to control; values are per cent of control.
The target of test [3] is Mitogen-activated protein kinase kinase kinase 11 (Homo sapiens) (UniProt Q16584). The experiment in a line: Inhibition of MLK3 (unknown origin) at 1 uM incubated for 30 mins in presence of [gamma-33P]ATP by multidrop micro reagent based assay relative to control; values are per cent of control.
Test [4] has as its target Myosin light chain kinase, smooth muscle (Homo sapiens) (UniProt Q15746). The experiment in a line: Inhibition of SmMLCK (unknown origin) at 1 uM incubated for 30 mins in presence of [gamma-33P]ATP by multidrop micro reagent based assay relative to control; values are per cent of control.
Test [5] addresses Glycogen synthase kinase-3 beta (Homo sapiens) (UniProt P49841). The experiment in a line: Inhibition of GSK3beta (unknown origin) at 1 uM incubated for 30 mins in presence of [gamma-33P]ATP by multidrop micro reagent based assay relative to control; values are per cent of control.
Test [6] deals with Serine/threonine-protein kinase pim-3 (Homo sapiens) (UniProt Q86V86). Put plainly: Inhibition of PIM3 (unknown origin) at 1 uM incubated for 30 mins in presence of [gamma-33P]ATP by multidrop micro reagent based assay relative to control; values are per cent of control.
Test [7] has as its target Serine/threonine-protein kinase Nek6 (Homo sapiens) (UniProt Q9HC98). Put plainly: Inhibition of NEK6 (unknown origin) at 1 uM incubated for 30 mins in presence of [gamma-33P]ATP by multidrop micro reagent based assay relative to control; values are per cent of control.
The target in test [8] is Dual specificity mitogen-activated protein kinase kinase 1 (Homo sapiens) (UniProt Q02750). Put plainly: Inhibition of MKK1 (unknown origin) at 1 uM incubated for 30 mins in presence of [gamma-33P]ATP by multidrop micro reagent based assay relative to control; values are per cent of control.
Sequence of Dual specificity mitogen-activated protein kinase kinase 1 (Homo sapiens) (Q02750 whole entry): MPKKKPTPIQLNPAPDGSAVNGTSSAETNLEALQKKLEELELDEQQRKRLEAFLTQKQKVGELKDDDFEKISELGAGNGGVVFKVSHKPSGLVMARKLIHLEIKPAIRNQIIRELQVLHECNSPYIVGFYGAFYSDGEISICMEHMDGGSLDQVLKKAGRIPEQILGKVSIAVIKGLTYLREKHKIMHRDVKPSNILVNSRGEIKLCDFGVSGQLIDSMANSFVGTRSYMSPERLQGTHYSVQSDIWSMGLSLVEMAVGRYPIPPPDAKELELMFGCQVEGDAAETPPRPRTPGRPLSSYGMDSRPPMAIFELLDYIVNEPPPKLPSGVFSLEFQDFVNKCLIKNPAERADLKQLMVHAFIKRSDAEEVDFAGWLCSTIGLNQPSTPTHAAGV
Test [9] has as its target Ribosomal protein S6 kinase beta-1 (Homo sapiens) (UniProt P23443). Put plainly: Inhibition of S6K1 (unknown origin) at 1 uM incubated for 30 mins in presence of [gamma-33P]ATP by multidrop micro reagent based assay relative to control; values are per cent of control.
The target in test [10] is Aurora kinase B (Homo sapiens) (UniProt Q96GD4). Put plainly: Inhibition of Aurora B kinase (unknown origin) at 1 uM incubated for 30 mins in presence of [gamma-33P]ATP by multidrop micro reagent based assay relative to control; values are per cent of control.
Sequence of Aurora kinase B (Homo sapiens) (Q96GD4 whole entry): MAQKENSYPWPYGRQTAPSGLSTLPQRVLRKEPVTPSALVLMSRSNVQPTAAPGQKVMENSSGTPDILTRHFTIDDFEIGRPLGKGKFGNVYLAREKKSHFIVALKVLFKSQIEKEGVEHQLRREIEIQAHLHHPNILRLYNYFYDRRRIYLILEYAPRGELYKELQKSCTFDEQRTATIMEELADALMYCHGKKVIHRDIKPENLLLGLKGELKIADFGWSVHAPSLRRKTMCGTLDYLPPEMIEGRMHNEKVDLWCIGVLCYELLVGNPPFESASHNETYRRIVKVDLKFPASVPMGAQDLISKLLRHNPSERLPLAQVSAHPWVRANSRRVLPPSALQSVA
Test [11] addresses T1, Leucine-rich repeat serine/threonine-protein kinase 2. Put plainly: Inhibition of LRRK2 (unknown origin) at 1 uM incubated for 30 mins in presence of [gamma-33P]ATP by multidrop micro reagent based assay relative to control; values are per cent of control.
For test [12], the target named is Mitogen-activated protein kinase 8 (Homo sapiens) (UniProt P45983). The experiment in a line: Inhibition of JNK1 (unknown origin) at 1 uM incubated for 30 mins in presence of [gamma-33P]ATP by multidrop micro reagent based assay relative to control; values are per cent of control.
Sequence of Mitogen-activated protein kinase 8 (Homo sapiens) (P45983 whole entry): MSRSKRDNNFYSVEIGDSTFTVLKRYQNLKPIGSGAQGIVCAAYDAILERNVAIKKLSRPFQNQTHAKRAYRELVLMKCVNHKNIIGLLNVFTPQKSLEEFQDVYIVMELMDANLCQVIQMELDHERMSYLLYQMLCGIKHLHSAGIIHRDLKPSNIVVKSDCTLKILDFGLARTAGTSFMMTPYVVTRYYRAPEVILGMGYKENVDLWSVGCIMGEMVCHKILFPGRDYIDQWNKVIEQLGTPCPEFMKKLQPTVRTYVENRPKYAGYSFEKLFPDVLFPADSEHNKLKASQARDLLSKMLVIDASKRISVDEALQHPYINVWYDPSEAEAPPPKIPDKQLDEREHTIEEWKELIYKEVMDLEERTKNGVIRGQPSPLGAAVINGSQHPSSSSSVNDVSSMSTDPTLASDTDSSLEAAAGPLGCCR
The target in test [13] is T2, Interleukin-1 receptor-associated kinase 4 (Homo sapiens) (UniProt Q9NWZ3).
T2 sequence (whole entry): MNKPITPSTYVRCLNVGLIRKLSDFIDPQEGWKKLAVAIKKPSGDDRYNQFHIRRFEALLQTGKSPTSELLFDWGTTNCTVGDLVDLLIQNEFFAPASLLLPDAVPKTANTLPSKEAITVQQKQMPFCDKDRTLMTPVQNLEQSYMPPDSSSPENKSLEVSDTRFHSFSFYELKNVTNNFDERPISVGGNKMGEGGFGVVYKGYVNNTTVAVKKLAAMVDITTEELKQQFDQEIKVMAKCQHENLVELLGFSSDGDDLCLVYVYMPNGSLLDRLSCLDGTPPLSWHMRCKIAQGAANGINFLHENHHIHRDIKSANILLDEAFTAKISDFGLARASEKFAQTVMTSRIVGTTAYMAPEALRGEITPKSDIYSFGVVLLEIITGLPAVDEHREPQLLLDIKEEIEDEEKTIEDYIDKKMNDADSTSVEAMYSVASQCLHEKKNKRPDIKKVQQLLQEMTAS
Put plainly: Activity of IRAK4 (unknown origin) at 1 uM incubated for 30 mins in presence of [gamma-33P]ATP by multidrop micro reagent based assay relative to control.

Test [14] addresses AMP-activated protein kinase, AMPK (Homo sapiens) (UniProt P54646+O43741+P54619+Q9UGJ0+Q9Y478+Q13131+Q9UGI9). Put plainly: Inhibition of AMPK (unknown origin) at 1 uM incubated for 30 mins in presence of [gamma-33P]ATP by multidrop micro reagent based assay relative to control; values are per cent of control.
The target of test [15] is Serine/threonine-protein kinase Chk2 (Homo sapiens) (UniProt O96017). Put plainly: Inhibition of CHK2 (unknown origin) at 1 uM incubated for 30 mins in presence of [gamma-33P]ATP by multidrop micro reagent based assay relative to control; values are per cent of control.
Sequence of Serine/threonine-protein kinase Chk2 (Homo sapiens) (O96017 whole entry): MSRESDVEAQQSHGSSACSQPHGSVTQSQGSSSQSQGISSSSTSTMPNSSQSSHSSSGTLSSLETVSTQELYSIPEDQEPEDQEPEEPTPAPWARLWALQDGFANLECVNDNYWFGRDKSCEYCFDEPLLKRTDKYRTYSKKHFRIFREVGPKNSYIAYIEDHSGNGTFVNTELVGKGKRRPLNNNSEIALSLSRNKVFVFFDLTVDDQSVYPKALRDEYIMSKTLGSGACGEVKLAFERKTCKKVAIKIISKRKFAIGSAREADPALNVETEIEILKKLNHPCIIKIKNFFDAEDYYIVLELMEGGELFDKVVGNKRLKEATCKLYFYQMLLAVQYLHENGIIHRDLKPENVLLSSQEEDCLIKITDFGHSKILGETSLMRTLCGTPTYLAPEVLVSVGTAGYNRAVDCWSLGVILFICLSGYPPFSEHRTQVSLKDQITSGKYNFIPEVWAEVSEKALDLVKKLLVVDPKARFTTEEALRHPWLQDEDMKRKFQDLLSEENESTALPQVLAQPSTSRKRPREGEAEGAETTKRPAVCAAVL

Sequence of Myosin light chain kinase, smooth muscle (Homo sapiens) (Q15746 whole entry): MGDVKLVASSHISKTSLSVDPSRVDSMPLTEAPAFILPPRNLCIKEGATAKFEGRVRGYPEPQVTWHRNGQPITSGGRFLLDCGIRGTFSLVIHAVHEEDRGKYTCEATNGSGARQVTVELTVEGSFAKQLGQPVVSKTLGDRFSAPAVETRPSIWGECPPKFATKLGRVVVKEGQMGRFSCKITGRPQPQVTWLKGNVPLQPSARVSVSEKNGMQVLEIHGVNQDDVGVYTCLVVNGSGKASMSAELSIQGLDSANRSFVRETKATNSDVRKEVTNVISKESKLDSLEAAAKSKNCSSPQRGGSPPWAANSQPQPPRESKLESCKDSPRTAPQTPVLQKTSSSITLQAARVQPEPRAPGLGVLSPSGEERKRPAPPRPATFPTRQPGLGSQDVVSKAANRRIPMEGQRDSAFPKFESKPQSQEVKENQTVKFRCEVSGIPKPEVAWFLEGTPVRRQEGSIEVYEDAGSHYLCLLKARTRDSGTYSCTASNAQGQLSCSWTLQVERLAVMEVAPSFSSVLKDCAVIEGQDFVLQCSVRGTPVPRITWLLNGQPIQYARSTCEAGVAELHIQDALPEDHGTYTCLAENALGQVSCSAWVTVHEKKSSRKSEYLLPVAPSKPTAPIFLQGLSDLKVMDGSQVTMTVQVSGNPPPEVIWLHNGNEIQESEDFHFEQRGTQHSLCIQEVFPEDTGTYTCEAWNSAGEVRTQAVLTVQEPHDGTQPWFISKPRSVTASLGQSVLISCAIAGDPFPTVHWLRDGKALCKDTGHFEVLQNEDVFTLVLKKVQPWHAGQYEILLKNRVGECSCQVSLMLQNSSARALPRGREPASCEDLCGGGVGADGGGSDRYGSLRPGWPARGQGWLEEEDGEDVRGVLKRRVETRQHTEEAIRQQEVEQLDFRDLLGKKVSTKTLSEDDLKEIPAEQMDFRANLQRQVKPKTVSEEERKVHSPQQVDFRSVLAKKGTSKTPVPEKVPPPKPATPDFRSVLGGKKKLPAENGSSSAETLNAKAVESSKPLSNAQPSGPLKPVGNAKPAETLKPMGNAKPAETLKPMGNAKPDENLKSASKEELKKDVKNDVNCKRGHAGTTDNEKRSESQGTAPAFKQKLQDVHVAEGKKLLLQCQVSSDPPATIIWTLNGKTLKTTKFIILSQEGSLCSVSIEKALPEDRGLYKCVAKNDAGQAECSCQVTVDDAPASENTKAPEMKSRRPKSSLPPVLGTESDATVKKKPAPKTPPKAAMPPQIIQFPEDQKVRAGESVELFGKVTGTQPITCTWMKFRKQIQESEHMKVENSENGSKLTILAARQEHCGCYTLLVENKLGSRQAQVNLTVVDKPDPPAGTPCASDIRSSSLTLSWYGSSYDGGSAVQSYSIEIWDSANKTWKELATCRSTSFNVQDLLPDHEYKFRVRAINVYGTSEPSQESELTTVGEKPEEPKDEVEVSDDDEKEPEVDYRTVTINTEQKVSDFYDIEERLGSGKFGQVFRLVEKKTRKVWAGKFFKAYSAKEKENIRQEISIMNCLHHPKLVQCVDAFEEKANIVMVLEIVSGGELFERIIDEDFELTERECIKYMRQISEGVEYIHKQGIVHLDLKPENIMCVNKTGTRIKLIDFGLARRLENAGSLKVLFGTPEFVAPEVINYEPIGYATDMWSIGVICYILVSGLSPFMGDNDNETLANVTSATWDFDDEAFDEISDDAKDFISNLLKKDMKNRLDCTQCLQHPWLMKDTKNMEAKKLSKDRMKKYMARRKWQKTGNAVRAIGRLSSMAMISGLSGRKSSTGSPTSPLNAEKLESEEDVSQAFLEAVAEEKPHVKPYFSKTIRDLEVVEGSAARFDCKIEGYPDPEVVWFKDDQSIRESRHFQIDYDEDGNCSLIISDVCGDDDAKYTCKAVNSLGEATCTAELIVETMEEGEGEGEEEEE
Sequence of Ribosomal protein S6 kinase beta-1 (Homo sapiens) (P23443 whole entry, looked up): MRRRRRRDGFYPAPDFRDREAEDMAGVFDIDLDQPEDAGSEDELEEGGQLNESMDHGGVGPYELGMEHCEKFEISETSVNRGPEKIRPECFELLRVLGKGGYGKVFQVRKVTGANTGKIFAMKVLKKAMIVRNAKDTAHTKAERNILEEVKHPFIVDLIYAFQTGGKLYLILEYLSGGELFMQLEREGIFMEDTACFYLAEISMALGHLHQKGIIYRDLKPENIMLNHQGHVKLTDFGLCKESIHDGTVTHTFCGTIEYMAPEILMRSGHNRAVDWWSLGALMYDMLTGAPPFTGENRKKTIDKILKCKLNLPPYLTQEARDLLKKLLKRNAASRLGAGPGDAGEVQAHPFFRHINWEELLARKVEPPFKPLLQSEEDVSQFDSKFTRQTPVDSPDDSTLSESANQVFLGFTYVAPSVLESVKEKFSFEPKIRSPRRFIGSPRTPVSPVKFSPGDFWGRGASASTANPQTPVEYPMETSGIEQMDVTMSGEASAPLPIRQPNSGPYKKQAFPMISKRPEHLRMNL
Sequence of Glycogen synthase kinase-3 beta (Homo sapiens) (P49841 whole entry, looked up): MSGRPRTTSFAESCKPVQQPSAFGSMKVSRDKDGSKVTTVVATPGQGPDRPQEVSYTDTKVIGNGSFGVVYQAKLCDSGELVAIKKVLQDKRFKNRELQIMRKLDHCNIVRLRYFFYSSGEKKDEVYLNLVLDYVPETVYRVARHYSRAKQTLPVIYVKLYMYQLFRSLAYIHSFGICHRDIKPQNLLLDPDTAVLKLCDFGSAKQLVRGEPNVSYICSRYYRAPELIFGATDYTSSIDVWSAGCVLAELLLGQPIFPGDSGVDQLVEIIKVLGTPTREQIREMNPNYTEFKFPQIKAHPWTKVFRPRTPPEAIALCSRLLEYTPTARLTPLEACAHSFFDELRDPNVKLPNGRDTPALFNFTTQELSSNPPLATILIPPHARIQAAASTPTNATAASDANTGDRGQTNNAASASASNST
Sequence of Serine/threonine-protein kinase Nek6 (Homo sapiens) (Q9HC98 whole entry): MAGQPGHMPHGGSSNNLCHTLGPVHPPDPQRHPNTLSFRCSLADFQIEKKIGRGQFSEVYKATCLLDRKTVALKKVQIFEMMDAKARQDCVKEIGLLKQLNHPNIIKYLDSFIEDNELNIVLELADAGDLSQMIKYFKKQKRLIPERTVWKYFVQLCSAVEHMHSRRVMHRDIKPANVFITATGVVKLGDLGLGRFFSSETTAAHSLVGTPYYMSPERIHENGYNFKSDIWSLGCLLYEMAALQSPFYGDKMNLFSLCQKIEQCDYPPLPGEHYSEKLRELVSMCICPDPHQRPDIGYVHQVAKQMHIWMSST

In the case of `C[C@@H](N)[C@H]1CC[C@H](C(=O)Nc2ccncc2)CC1`, in [1], the inhibition entry is “inactive”.

For `CCn1c(-c2nonc2N)nc2cnc(Oc3cccc(NC(=O)c4ccc(OCCN5CCOCC5)cc4)c3)cc21` [GSK-269962A], the residual activity in test [2] came out at 104%; in [3], 97%; in test [4] it was 65%; in [5], 12%; in [6] it was 35%; in [7], 82%. Further, the residual activity in test [8] was 54%; in test [9] it was 2%; in [10], 36%; in test [11] it was 71%; in [12] it was 105%; in [13] it was 78%. Also, the inhibition entry in test [1] was “inactive”.

Regarding `CC1=C(C(=O)Nc2cc3cn[nH]c3cc2F)C(c2ccc(C(F)(F)F)cc2)CC(=O)N1` (stereo not drawn), the residual activity amounted to 97% in test [2]; 116% in test [3]; 73% in [4]; 93% in test [5]; 89% in test [6]; 87% in test [7]. For the same molecule, the residual activity in test [14] turned out to be 78%; in [8], 61%; in [15], 102%; in test [9], 24%; in test [10], 59%; in [11], 98%. The residual activity in test [12] was 111%; in test [13], 94%. For the same molecule, in test [1], the inhibition result is “inactive”.

As to `Cc1cncc2cccc(S(=O)(=O)N3CCCNC[C@@H]3C)c12`, the residual activity in [2] was determined as 113%; in [3], 85%; in test [4], 96%; in test [5], 72%; in test [7], 99%; in test [14], 45%. Also, the residual activity was 69% in test [8]; 44% in [15]; 72% in [9]; 11% in test [10]; 20% in test [11]; 96% in [12]. Further, the residual activity in test [13] was 102%. The inhibition entry in [1] is “inactive”.

With `CCN(CC)CCNC(=O)c1c(C)[nH]c(/C=C2\C(=O)Nc3ccc(F)cc32)c1C`, the residual activity in [6] was determined as 50%; in test [14], 15%; in test [15] it was 5%; in [10], 29%. The inhibition entry in test [1] was “inactive”.
